From PubChem BioAssay come the findings set out here.

The nature of assay [1]: SK-BR-3 cell growth inhibitors, pilot screen, 24 h, human (AID 572;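 active = viability at or below 10% of carrier control in both of two separate runs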;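 note: compound exposure lasted between 18 and 24 h rather than exactly 24 h; 100% = carrier-treated control wells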). The settings on record: SK-BR-3 viability, CellTiter-Glo luminescence, at 10 µM, stronger effect = lower value. A general note: Cellular ATP, detected with luciferase, serves as a proxy for viable cell number.
Assay [2] in a line: HUVEC growth inhibition – cell-based, human, primary screen (AID 575;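 active = viability at or below 30% in both replicate assays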;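 note: 100% = median of untreated cell wells with 0.1% DMSO on each plate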). The settings on record: HUVEC proliferation, CellTiter-Glo luminescence, 72 h; at 10 µM; stronger effect = lower value. In short, it runs like this: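 Test system: primary human umbilical vein endothelial cells. Quantity: 1250 cells/well. Compound: single 10 µM dose, 0.1% DMSO, from 5x medium stock. Timing: 72 h treatment at 37 °C. Detection: ATP-based CellTiter-Glo luminescent read. Benchmarks: vehicle and MePR control wells. Format: 384-well plates coated with collagen.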

The nature of assay [3]: growth inhibitors of H69AR lung tumor, primary screen, human, duplicate replicates (AID 580).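 Note: 100% = mean luminescence of untreated wells and 0% = no signal.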 The following applies: H69AR lung tumor cells viability, ATP luminescence, 72 h; at 10 µM; stronger effect = lower value.
Assay [4] can be described thus: reversal of MRP1-mediated doxorubicin resistance, pilot screen, H69AR cells, doxorubicin co-treatment (AID 601;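 active = viability loss from added drug above about 55%, and viability with drug at most 40%, in both replicates, limit read from the data, passing the limit was not always enough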). The following applies: CellTiter-Glo, 72 h, at 10 µM; for differential viability (reversal): stronger effect = higher value.
Assay [5] is described as follows: 384-well plate pilot, post-Golgi transport modulator project, inhibition of yeast transport mutant growth (AID 636; in the data active = inhibition above about 31%). The following applies: absorbance 615 nm, about 18 h, stronger effect = higher value.
Assay [6] can be described thus: growth suppression of yeast trafficking mutant, preliminary HTS, modulators of trafficking downstream of Golgi apparatus project, 1536-format plate, OD 615 nm (AID 637; in the data active = inhibition above about 30%). The following applies: yeast transport mutant growth, absorbance 615 nm, 18 h; stronger effect = higher value.
Setting [7] is: H69AR cells + 2 uM doxorubicin, measured here: viability with 2 uM doxorubicin, stronger effect = lower value.
Setting [8] is: H69AR cells, compound alone cytotoxicity.

The source made the active and inactive calls.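 Rule for the calls, unless noted: active = viability at or under a set limit in both replicates, limit being median viability minus 3 SD (cut at about 48% in these data, passing the limit was not always enough); inconclusive = at or under the limit in just one replicate; inactive = at or above the limit in both replicates.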

For orientation: viability means a read-out of living cells in per cent, often relative to untreated cells. For orientation: inhibition means the drop in the measured response relative to a control, in per cent. In the case of `CCCCc1c(O)nc(N2CCN(Cc3ccccc3)CC2)[nH]c1=O`, the viability was 93% (inactive) in assay [1]; 98.8% (inactive) in assay [2]; 96.1% (inactive) in assay [3]; 97.8% in assay [4] (setting [7]); 96.1% in assay [4] (setting [8]). Besides, in assay [4] (H69AR cells + 2 uM doxorubicin), the differential viability (reversal) was -1.67% (inactive). The inhibition in assay [5] is -7.16% (inactive); in assay [6], -1.82% (inactive).
As for `CCOCCCN(Cc1cc2cc(C)cc(C)c2[nH]c1=O)C(=O)N(CC)CC`, the viability in assay [1] was 58% (inactive); in assay [2], 116% (inactive); in assay [3], 82% (inactive); in assay [4] (setting [7]), 84.5%; in assay [4] (setting [8]), 82%. The differential viability (reversal) in assay [4] (H69AR cells + 2 uM doxorubicin) is -2.52% (inactive). The results for the inhibition in assay [5] and in assay [6] were 0.93% (inactive) and 10% (inactive), respectively.
Turning to `CC1(C)O[C@@H]2C[C@H]3[C@@H]4C[C@H](F)C5=CC(=O)CC[C@]5(C)[C@H]4[C@@H](O)C[C@]3(C)[C@]2(C(=O)CO)O1`, the viability is 104% (inactive) in assay [1]; 107% (inactive) in assay [2]; 95.2% (inactive) in assay [3]; 97.7% in assay [4] (setting [7]); 95.2% in assay [4] (setting [8]). Moreover, in assay [4] (H69AR cells + 2 uM doxorubicin), the differential viability (reversal) was -2.5% (inactive). Also, the inhibition in assay [5] is -5.45% (inactive); in assay [6], -0.5% (inactive).
With `CC1CCCCC1NC(=O)COc1ccc(-n2cnnn2)cc1` (stereo unspecified), the viability in assay [1] is 100% (inactive); in assay [2], 103% (inactive); in assay [3], 101% (inactive); in assay [4] (setting [7]), 101%; in assay [4] (setting [8]) it was 101%. Further, the differential viability (reversal) in assay [4] (H69AR cells + 2 uM doxorubicin) is -0.38% (inactive). The figures for the inhibition in assay [5] and in assay [6] were 0% (inactive) and 0.73% (inactive), respectively.
For `CCSc1nc(N)c(C#N)c(-c2ccccc2Cl)c1C#N`, the viability in assay [1] is 105% (inactive); in assay [2], 96.1% (inactive); in assay [3], 75.9% (inactive); in assay [4] (setting [7]) it was 78.9%; in assay [4] (setting [8]), 75.9%. Besides, the differential viability (reversal) in assay [4] (H69AR cells + 2 uM doxorubicin) was -3% (inactive). For the same compound, the inhibition in assay [5] is 0.14% (inactive); in assay [6], 0% (inactive).
Take `Cc1ccc2nc3c(cc(C(=O)NCC4CCCO4)n3C)c(=O)n2c1` (stereo unspecified): the viability in assay [1] is 134% (inactive); in assay [2] it was 110% (inactive); in assay [3], 94.9% (inactive); in assay [4] (setting [7]) it was 87.1%; in assay [4] (setting [8]), 94.9%. Besides, the differential viability (reversal) in assay [4] (H69AR cells + 2 uM doxorubicin) was 7.85% (inactive). The results for the inhibition in assay [5] and in assay [6] were -0.96% (inactive) and 25.2% (inactive), respectively.
As for `CSC1=C(C#N)C(C)CC(=O)N1` (stereo unspecified), the viability in assay [1] was 91% (inactive); in assay [2] it was 107% (inactive); in assay [3] it was 115% (inactive); in assay [4] (setting [7]) it was 105%; in assay [4] (setting [8]), 115%. For the same compound, the differential viability (reversal) in assay [4] (H69AR cells + 2 uM doxorubicin) is 9.97% (inactive). Also, the inhibition in assay [5] is -7.81% (inactive); in assay [6], 2.18% (inactive).
`Cc1[nH]nc2c1C(CCc1ccccc1)C(C#N)=C(N)O2` (stereo unspecified): the viability was 104% (inactive) in assay [1]; 94.2% (inactive) in assay [2]; 90.2% (inactive) in assay [3]; 92.9% in assay [4] (setting [7]); 90.2% in assay [4] (setting [8]). Moreover, the differential viability (reversal) in assay [4] (H69AR cells + 2 uM doxorubicin) was -2.73% (inactive). Moreover, the inhibition is 4.11% (inactive) in assay [5] and 15.8% (inactive) in assay [6].
`COc1ccc(OCCN2C(=O)NC(C)(c3ccc(C)cc3)C2=O)cc1` (stereo unspecified): the viability is 119% (inactive) in assay [1]; 101% (inactive) in assay [2]; 91.1% (inactive) in assay [3]; 94.9% in assay [4] (setting [7]); 91.1% in assay [4] (setting [8]). For the same compound, the differential viability (reversal) in assay [4] (H69AR cells + 2 uM doxorubicin) is -3.77% (inactive). The results for the inhibition in assay [5] and in assay [6] were 3.15% (inactive) and -4.03% (inactive), respectively.
For the compound `O=C(CNC(=O)c1cc2ccccc2o1)NCc1cccs1`, the viability in assay [1] was 122% (inactive); in assay [2], 80.8% (inactive); in assay [3] it was 84.4% (inactive); in assay [4] (setting [7]) it was 88.8%; in assay [4] (setting [8]) it was 84.4%. The differential viability (reversal) in assay [4] (H69AR cells + 2 uM doxorubicin) was -4.37% (inactive). The inhibition in assay [5] was 0.26% (inactive); in assay [6] it was 5.74% (inactive).
Turning to `COc1ccc(C(NC(C)=O)c2ccc3cccnc3c2O)c(OC)c1` (stereo unspecified), the viability in assay [1] is 65% (inactive); in assay [2], 3.65% (active); in assay [3], 23% (active); in assay [4] (setting [7]), 45.1%; in assay [4] (setting [8]) it was 23%. The differential viability (reversal) in assay [4] (H69AR cells + 2 uM doxorubicin) was -22.1% (inactive). The figures for the inhibition in assay [5] and in assay [6] were -6.4% (inactive) and 1.09% (inactive), respectively.
`Cn1c(=O)c2c(ncn2CCO)n(C)c1=O`: the viability in assay [1] was 119% (inactive); in assay [2], 91% (inactive); in assay [3] it was 100% (inactive); in assay [4] (setting [7]), 93%; in assay [4] (setting [8]) it was 100%. Also, the differential viability (reversal) in assay [4] (H69AR cells + 2 uM doxorubicin) was 7.42% (inactive). For the same compound, the inhibition in assay [5] was 0% (inactive); in assay [6], 0.67% (inactive).
